In ChEMBL document CHEMBL4219021, “Discovery of a Small-Molecule Degrader of Bromodomain and Extra-Terminal (BET) Proteins with Picomolar Cellular Potencies and Capable of Achieving Tumor Regression” (J Med Chem, 2018):

Columns and labels:
RS4-11 = assay: Cytotoxicity against human RS4:11 cells assessed as cell growth inhibition after 4 days by WST-8 assay; format: functional, cell-based; settings: RS4-11, 96 h
MOLM-13 = assay: Cytotoxicity against human MOLM13 cells assessed as cell growth inhibition after 4 days by WST-8 assay; format: functional, cell-based; settings: MOLM-13, 96 h
[1] = target: Protein cereblon/Bromodomain-containing protein 3/Cullin-4A (Homo sapiens) (UniProt Q15059+Q96SW2+Q13619); assay: Induction of cereblon/cullin 4A-mediated BRD3 degradation in human RS4:11 cells after 3 hrs by Western blot method; format: cell-based
Sequence of Protein cereblon/Bromodomain-containing protein 3/Cullin-4A (Homo sapiens) (Q13619 whole entry, looked up): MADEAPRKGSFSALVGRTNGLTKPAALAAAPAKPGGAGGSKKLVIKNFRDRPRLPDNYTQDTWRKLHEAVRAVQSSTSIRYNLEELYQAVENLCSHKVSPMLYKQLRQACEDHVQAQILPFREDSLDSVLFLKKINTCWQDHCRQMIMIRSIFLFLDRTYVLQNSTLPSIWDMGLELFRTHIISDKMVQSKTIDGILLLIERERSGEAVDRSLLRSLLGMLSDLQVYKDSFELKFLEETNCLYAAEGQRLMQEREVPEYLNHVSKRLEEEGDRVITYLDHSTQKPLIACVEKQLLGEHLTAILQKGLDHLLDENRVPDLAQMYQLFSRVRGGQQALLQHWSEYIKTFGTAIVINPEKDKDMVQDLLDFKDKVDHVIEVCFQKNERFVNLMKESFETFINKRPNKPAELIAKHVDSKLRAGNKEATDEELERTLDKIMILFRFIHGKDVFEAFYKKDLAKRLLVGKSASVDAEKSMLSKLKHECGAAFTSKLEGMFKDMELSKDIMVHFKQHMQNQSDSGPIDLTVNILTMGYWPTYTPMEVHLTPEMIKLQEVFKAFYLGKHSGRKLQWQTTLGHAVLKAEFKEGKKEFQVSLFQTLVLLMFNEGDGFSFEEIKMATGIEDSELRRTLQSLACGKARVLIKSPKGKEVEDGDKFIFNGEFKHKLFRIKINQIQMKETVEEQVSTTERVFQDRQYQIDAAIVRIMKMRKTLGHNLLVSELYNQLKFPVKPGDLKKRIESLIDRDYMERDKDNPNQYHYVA
Sequence of Protein cereblon/Bromodomain-containing protein 3/Cullin-4A (Homo sapiens) (Q15059 whole entry, looked up): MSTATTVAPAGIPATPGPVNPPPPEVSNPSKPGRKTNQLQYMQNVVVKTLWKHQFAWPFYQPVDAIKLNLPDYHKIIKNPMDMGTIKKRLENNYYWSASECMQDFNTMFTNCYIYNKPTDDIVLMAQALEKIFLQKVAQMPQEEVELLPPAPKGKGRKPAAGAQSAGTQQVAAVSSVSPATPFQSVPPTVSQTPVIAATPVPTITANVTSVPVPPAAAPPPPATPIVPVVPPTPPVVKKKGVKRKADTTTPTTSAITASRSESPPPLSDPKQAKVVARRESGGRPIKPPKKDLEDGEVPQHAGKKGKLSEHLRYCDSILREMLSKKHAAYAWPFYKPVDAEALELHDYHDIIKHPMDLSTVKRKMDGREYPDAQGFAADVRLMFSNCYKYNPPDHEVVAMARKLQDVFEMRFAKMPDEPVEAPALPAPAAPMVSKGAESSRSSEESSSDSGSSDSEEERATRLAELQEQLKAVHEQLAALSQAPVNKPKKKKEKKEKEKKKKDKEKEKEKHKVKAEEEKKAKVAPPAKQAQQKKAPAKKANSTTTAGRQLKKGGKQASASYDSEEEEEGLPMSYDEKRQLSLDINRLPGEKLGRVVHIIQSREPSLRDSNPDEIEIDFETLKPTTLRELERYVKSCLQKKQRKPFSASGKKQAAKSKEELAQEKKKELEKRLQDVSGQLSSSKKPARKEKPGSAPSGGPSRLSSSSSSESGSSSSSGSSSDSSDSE
Sequence of Protein cereblon/Bromodomain-containing protein 3/Cullin-4A (Homo sapiens) (Q96SW2 whole entry, looked up): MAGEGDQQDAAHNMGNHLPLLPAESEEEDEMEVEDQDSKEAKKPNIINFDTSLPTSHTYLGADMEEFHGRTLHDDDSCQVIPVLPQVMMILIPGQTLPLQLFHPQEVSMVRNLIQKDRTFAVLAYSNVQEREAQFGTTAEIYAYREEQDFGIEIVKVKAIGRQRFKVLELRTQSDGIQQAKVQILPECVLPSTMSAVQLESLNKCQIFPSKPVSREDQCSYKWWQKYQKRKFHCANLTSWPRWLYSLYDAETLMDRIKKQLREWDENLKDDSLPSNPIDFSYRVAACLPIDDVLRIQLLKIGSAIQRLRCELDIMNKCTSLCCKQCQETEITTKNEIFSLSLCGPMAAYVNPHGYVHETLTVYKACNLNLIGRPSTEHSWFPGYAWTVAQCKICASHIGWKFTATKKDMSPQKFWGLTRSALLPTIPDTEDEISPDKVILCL
Method in brief: (§1)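 RS4;11 cells (2 × 10⁶/well) treated for 3 h at the indicated concentrations. Lysed in RIPA with protease inhibitors and immunoblotted for BRD2, BRD3 and BRD4 with specific antibodies.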

[2] = target: Protein cereblon/Bromodomain-containing protein 4/Cullin-4A (Homo sapiens) (UniProt O60885+Q96SW2+Q13619); assay: Induction of cereblon/cullin 4A-mediated BRD4 degradation in human RS4:11 cells after 3 hrs by Western blot method; format: cell-based
Method in brief: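 Western blot of RS4;11 cells (2 × 10⁶ cells/well) in RPMI 1640 with 10% FBS, 37 °C, 5% CO₂, used within three months of thawing. Compound exposure was 3 h or 24 h at the indicated concentrations. Cells were lysed in RIPA with protease inhibitors, and BRD2, BRD3 and BRD4 were detected with specific antibodies, with GAPDH as loading control.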

[3] = target: Protein cereblon/Bromodomain-containing protein 2/Cullin-4A (Homo sapiens) (UniProt P25440+Q96SW2+Q13619); assay: Induction of cereblon/cullin 4A-mediated BRD2 degradation in human RS4:11 cells after 3 hrs by Western blot method; format: cell-based; method in brief: as §1
Sequence of Protein cereblon/Bromodomain-containing protein 2/Cullin-4A (Homo sapiens) (P25440 whole entry, looked up): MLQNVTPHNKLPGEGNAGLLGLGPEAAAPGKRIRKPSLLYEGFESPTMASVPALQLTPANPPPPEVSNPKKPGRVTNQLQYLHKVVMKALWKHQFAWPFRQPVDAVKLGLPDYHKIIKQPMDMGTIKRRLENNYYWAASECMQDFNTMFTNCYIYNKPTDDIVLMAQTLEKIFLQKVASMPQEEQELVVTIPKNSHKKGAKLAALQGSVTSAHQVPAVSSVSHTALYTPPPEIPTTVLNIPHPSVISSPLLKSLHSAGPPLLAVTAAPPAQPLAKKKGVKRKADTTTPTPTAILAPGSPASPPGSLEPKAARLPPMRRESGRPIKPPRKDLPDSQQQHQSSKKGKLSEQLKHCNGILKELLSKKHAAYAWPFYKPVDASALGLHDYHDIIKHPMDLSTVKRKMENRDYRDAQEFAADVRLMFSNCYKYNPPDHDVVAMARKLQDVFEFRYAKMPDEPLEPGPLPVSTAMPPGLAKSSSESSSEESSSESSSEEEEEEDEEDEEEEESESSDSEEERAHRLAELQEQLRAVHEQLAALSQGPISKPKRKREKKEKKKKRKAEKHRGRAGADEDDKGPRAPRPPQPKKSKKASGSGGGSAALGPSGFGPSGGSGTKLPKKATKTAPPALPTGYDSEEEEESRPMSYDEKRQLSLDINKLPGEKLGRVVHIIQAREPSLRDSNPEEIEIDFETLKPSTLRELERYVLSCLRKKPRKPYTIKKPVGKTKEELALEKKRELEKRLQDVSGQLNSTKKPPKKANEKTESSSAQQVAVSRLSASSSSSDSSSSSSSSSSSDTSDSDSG
Sequence of Protein cereblon/Bromodomain-containing protein 2/Cullin-4A (Homo sapiens) (Q13619 whole entry, looked up): as the sequence (Q13619 whole entry, looked up) above
Sequence of Protein cereblon/Bromodomain-containing protein 2/Cullin-4A (Homo sapiens) (Q96SW2 whole entry, looked up): as the sequence (Q96SW2 whole entry, looked up) above

Row | SMILES | IC50 (RS4-11) [nM] | IC50 (MOLM-13) [nM] | Activity [1] | Activity [2] | Activity [3]
1 | CCn1nc(C2CC2)cc1Nc1nc(C(=O)NCCCCc2cccc3c2CN(C2CCC(=O)NC2=O)C3=O)nc2[nH]c3cc(-c4c(C)noc4C)c(OC)cc3c12 (configuration not stated) | 0.98 | 13.7 | Dose-dependent effect | Dose-dependent effect | Dose-dependent effect
2 | CCn1nc(C2CC2)cc1Nc1nc(C(=O)NCCCCNc2cccc3c2C(=O)N(C2CCC(=O)NC2=O)C3=O)nc2[nH]c3cc(-c4c(C)noc4C)c(OC)cc3c12 (configuration not stated) | 0.45 | 5 | – | – | –
3 | CCn1nc(C2CC2)cc1Nc1nc(C(=O)NCCNc2cccc3c2C(=O)N(C2CCC(=O)NC2=O)C3=O)nc2[nH]c3cc(-c4c(C)noc4C)c(OC)cc3c12 (configuration not stated) | 4.8 | 68.7 | – | – | –
4 | CCn1nc(C2CC2)cc1Nc1nc(C(=O)NCCCCCCCOc2cccc3c2C(=O)N(C2CCC(=O)NC2=O)C3=O)nc2[nH]c3cc(-c4c(C)noc4C)c(OC)cc3c12 (configuration not stated) | 0.48 | 3.9 | – | – | –
5 | COc1cc2c(cc1-c1c(C)noc1C)[nH]c1nc(C(=O)NCCCCCc3cccc4c3CN(C3CCC(=O)NC3=O)C4=O)ncc12 (configuration not stated) | > 1000 | > 1000 | – | – | –
6 | CCn1nc(C2CC2)cc1Nc1nc(C(=O)NCCCc2cccc3c2CN(C2CCC(=O)NC2=O)C3=O)nc2[nH]c3cc(-c4c(C)noc4C)c(OC)cc3c12 (configuration not stated) | 9.6 | 72.3 | Dose-dependent effect | Dose-dependent effect | Dose-dependent effect
7 | CCn1nc(C2CC2)cc1Nc1nc(C(=O)NCCCCCCc2cccc3c2CN(C2CCC(=O)NC2=O)C3=O)nc2[nH]c3cc(-c4c(C)noc4C)c(OC)cc3c12 (configuration not stated) | 0.037 | 1 | Dose-dependent effect | Dose-dependent effect | Dose-dependent effect
8 | CCn1nc(C2CC2)cc1Nc1nc(C(=O)NCCOCCCc2cccc3c2CN(C2CCC(=O)NC2=O)C3=O)nc2[nH]c3cc(-c4c(C)noc4C)c(OC)cc3c12 (configuration not stated) | 0.9 | 5.4 | – | – | –
9 | CCn1nc(C2CC2)cc1Nc1nc(C(=O)NCCOCCCc2cccc3c2C(=O)N(C2CCC(=O)NC2=O)C3=O)nc2[nH]c3cc(-c4c(C)noc4C)c(OC)cc3c12 (configuration not stated) | 0.42 | 5.9 | – | – | –
10 | CCn1nc(C2CC2)cc1Nc1nc(C(=O)NCCCNc2cccc3c2C(=O)N(C2CCC(=O)NC2=O)C3=O)nc2[nH]c3cc(-c4c(C)noc4C)c(OC)cc3c12 (configuration not stated) | 2.4 | 9.5 | – | – | –
11 | CCn1nc(C2CC2)cc1Nc1nc(C(=O)NCCCCCCc2cccc3c2C(=O)N(C2CCC(=O)NC2=O)C3=O)nc2[nH]c3cc(-c4c(C)noc4C)c(OC)cc3c12 (configuration not stated) | 0.17 | 2.5 | – | – | –
12 | CCn1nc(C2CC2)cc1Nc1nc(C(=O)NCCCCNC(=O)CNc2cccc3c2C(=O)N(C2CCC(=O)NC2=O)C3=O)nc2[nH]c3cc(-c4c(C)noc4C)c(OC)cc3c12 (configuration not stated) | 2.5 | 19.9 | – | – | –
13 | CCn1nc(C2CC2)cc1Nc1nc(C(=O)NCCCCCCNc2cccc3c2C(=O)N(C2CCC(=O)NC2=O)C3=O)nc2[nH]c3cc(-c4c(C)noc4C)c(OC)cc3c12 (configuration not stated) | 0.63 | 3.7 | – | – | –
14 | CCn1nc(C2CC2)cc1Nc1nc(C(=O)NCCCCCc2cccc3c2C(=O)N(C2CCC(=O)NC2=O)C3=O)nc2[nH]c3cc(-c4c(C)noc4C)c(OC)cc3c12 (configuration not stated) | 0.14 | 2.1 | – | – | –
